In experiment [1] the test system is KB. Put plainly: Cytotoxicity against human KB cells assessed as cell viability at 10 uM after 48 hrs by MTS assay. Type of experiment: functional. To be noted: read-out: Activity. In a few lines:
(§1)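 KB (P-gp-negative) and KBV20C (P-gp-expressing) cells were grown in RPMI 1640 with 10% FBS and 1% penicillin/streptomycin. KBV20C cells were maintained with 20 nM vincristine. Cells were exposed to each compound at 10 µM for 48 h. Viability (%) was read by MTS. Values are means ± standard deviation of three experiments.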

Experiment [2] can be described thus: Cytotoxicity against multidrug resistant P-gp expressing human KBV20C cells assessed as cell viability at 10 uM after 48 hrs by MTS assay. The format is functional. The following applies: read-out: Activity. In a few lines: as §1
Experiment [3] in a line: Cytotoxicity against multidrug resistant P-gp expressing human KBV20C cells assessed as cell viability in presence of vincristine by MTS assay. The format is functional, cell-based.
Experiment [4] can be described thus: Cytotoxicity against multidrug resistant P-gp expressing human KBV20C cells assessed as cell viability in presence of paclitaxel by MTS assay. The format is functional, cell-based.
The subject of experiment [5] is KB. Description: Cytotoxicity against human KB cells assessed as cell viability after 48 hrs by MTS assay. Type of experiment: functional, cell-based.
Experiment [6] can be described thus: Cytotoxicity against multidrug resistant P-gp expressing human KBV20C cells assessed as cell viability after 48 hrs by MTS assay. The format is functional, cell-based.
In a further experiment the test system is KBV20C. Put plainly: Inhibition of Pgp in multidrug resistant human KBV20C cells assessed as increase in intracellular accumulation of Rh123. Type of experiment: cell-based. In a few lines: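 They were then incubated a further 3 h with Rh123 and washed with PBS. Mean intracellular Rh123 fluorescence was measured by flow cytometry and expressed relative to control. Values are means ± SD of three independent experiments, compared by Student's t-test.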

Results on 18 compounds are retold here after ChEMBL document CHEMBL1142402, “Synthesis of curcumin mimics with multidrug resistance reversal activities” (Bioorg Med Chem, 2008).

Calls of active or inactive are those of the source. The calls are words filed in the database; no cut-off is given here.

`CCCC(=O)Nc1cccc(C(=O)/C=C/c2ccc(O)c(OC)c2)c1`: the values for the viability at 10 µM (in the experiment on KB [1]; in experiment [2]) were 77.1% and 80.8%, respectively. The IC50 in experiment [3] amounted to 2.89 µM; in experiment [4] it was 0.21 µM.
As for `COc1cc(/C=C/C(=O)c2cccc(NC(=O)c3ccco3)c2)ccc1O`, the viability at 10 µM with KB [1] is 60.2%; in experiment [2], 77.6%. Moreover, the IC50 in experiment [3] amounted to 1.44 µM; in experiment [4], 0.21 µM.
As to `CC[C@]1(O)C[C@H]2CN(CCc3c([nH]c4ccccc34)[C@@](C(=O)OC)(c3cc4c(cc3OC)N(C=O)[C@H]3[C@@](O)(C(=O)OC)[C@H](OC(C)=O)[C@]5(CC)C=CCN6CC[C@]43[C@@H]65)C2)C1` [VINCRISTINE], the IC50 worked out at 0.0079 µM in the experiment on KB [5] and 5.72 µM in experiment [6].
Turning to `CC(=O)O[C@H]1C(=O)[C@@]2(C)[C@H]([C@H](OC(=O)c3ccccc3)[C@]3(O)C[C@H](OC(=O)[C@H](O)[C@@H](NC(=O)c4ccccc4)c4ccccc4)C(C)=C1C3(C)C)[C@]1(OC(C)=O)CO[C@@H]1C[C@@H]2O` [PACLITAXEL], the IC50 turned out to be 0.0042 µM in the experiment with KB [5] and 1.44 µM in experiment [6].
In the case of `COc1cc(/C=C/C(=O)c2cccc(NC(=O)c3ccc(Cl)cc3)c2)ccc1O`, the viability at 10 µM in the experiment with KB [1] worked out at 95.7%; in experiment [2], 96.6%. The IC50 in experiment [3] came to 0.48 µM; in experiment [4], 0.063 µM. Besides, the outcome in the experiment with KBV20C was Active.
In the same order, the values of `COc1cc(/C=C/C(=O)c2cccc(NC(=O)c3ccc(Cl)c(Cl)c3)c2)ccc1O` are 78.3%, 72.6%, 0.85 µM, 0.026 µM and “Active”.
Turning to `COc1cc(/C=C/C(=O)c2cccc(N)c2)ccc1O`, the viability at 10 µM was 97.6% in the experiment with KB [1] and 99.4% in experiment [2]. In addition, the concentration for half-maximal inhibition (IC50) came to 1.26 µM in experiment [3] and 0.83 µM in experiment [4].
Regarding `COc1cc(/C=C/C(=O)c2cccc(NC(=O)c3cc(Cl)cc(Cl)c3)c2)ccc1O`, the viability at 10 µM in the experiment on KB [1] was 68.7%; in experiment [2], 70.3%. Moreover, the results for the IC50 in experiment [3] and in experiment [4] were 0.41 µM and 0.022 µM, respectively. Moreover, the result with KBV20C was Active.
Turning to `COc1ccc(CCN(C)CCC[C@](C#N)(c2ccc(OC)c(OC)c2)C(C)C)cc1OC`, the result in the experiment on KBV20C was Active.
On to `COc1cc(/C=C/C(=O)c2cccc(NC(=O)c3cccs3)c2)ccc1O`, for which the viability at 10 µM with KB [1] is 74.7%; in experiment [2] it was 83.6%. Moreover, the figures for the IC50 in experiment [3] and in experiment [4] were 1.41 µM and 0.18 µM, respectively.
In the same order, the values of `COC(=O)CC(=O)Nc1cccc(C(=O)/C=C/c2ccc(O)c(OC)c2)c1` are 72.9%, 106%, 3.81 µM and 0.32 µM.
In the same order, the values of `CCOC(=O)C(=O)Nc1cccc(C(=O)/C=C/c2ccc(O)c(OC)c2)c1` are 84.7%, 103%, 3.31 µM and 1.09 µM.
Take `COc1cc(/C=C/C(=O)c2cccc(NC(C)=O)c2)ccc1O`: the viability at 10 µM worked out at 98.2% with KB [1] and 92.4% in experiment [2]. The results for the IC50 in experiment [3] and in experiment [4] were 1.26 µM and 0.72 µM, respectively.
In the same order, the values of `COc1cc(/C=C/C(=O)CC(=O)/C=C/c2ccc(O)c(OC)c2)ccc1O` [CURCUMIN] are 89.2%, 93.1%, 0.82 µM and 0.42 µM.
Consider `COc1cc(/C=C/C(=O)c2cccc(NC(=O)c3c(Cl)cccc3Cl)c2)ccc1O`, for which the viability at 10 µM turned out to be 93.7% in the experiment with KB [1] and 75.3% in experiment [2]. The IC50 in experiment [3] is 1.23 µM; in experiment [4], 0.1 µM.
Turning to `COc1cc(/C=C/C(=O)c2cccc(NC(=O)c3ccccc3)c2)ccc1O`, the viability at 10 µM in the experiment with KB [1] stood at 89.5%; in experiment [2], 85.5%. Besides, the IC50 in experiment [3] was 3.82 µM; in experiment [4], 0.42 µM.
`COc1cc(/C=C/C(=O)c2cccc(NC(=O)C(C)C)c2)ccc1O`: the viability at 10 µM in the experiment on KB [1] worked out at 67.5%; in experiment [2] it was 67.7%. For the same compound, the IC50 turned out to be 2.92 µM in experiment [3] and 0.24 µM in experiment [4].
On to `COc1cc(/C=C/C(=O)c2cccc(NC(=O)c3ccc(Cl)cc3Cl)c2)ccc1O`, for which the viability at 10 µM amounted to 98.3% with KB [1] and 94.6% in experiment [2]. Further, the concentration for half-maximal inhibition (IC50) in experiment [3] is 0.72 µM; in experiment [4], 0.045 µM.
